The values that follow come from ChEMBL document CHEMBL3407486, “Additivity or cooperativity: which model can predict the influence of simultaneous incorporation of two or more functionalities in a ligand molecule?” (Eur J Med Chem, 2015).

pKi: −log10 of the molar value.

In this experiment the target is T1, Thermolysin (Bacillus thermoproteolyticus, UniProt P00800).
T1 sequence (P00800 whole entry): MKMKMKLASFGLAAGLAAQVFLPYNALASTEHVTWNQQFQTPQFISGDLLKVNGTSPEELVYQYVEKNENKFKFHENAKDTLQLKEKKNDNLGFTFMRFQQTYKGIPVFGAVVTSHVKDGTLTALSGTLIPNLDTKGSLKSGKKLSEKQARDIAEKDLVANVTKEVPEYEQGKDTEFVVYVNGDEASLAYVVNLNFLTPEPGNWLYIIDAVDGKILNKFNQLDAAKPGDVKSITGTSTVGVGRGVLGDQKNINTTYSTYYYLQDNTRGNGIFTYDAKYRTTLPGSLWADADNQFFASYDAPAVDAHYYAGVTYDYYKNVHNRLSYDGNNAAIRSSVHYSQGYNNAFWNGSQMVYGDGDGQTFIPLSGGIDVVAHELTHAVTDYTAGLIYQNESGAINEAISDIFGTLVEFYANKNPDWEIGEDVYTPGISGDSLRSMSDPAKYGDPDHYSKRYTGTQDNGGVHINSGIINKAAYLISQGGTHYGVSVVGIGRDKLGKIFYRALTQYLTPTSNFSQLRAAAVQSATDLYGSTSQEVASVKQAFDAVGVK
The experiment can be described thus: Inhibition of Bacillus thermoproteolyticus TLN using 2-furanacryloyl-Gly-Leu-NH2 substrate by biochemical assay. The method, boiled down: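 Read photometrically at 345 nm, 25.0 ± 0.2 °C, in 0.05 M Tris with 0.02 M CaCl2, 2.5 M NaBr, 1.25% DMF, pH 7.3. Final enzyme ~8 nM (stock quantified by A280). Inhibitor spanned 0.5Ki–10Ki. IC50 from υ0/υi vs [I] plots (Ki above 30 nM) or Henderson plots (below). Ki via Cheng-Prusoff (Km 3.9 ± 0.6 mM), averaged over at least three determinations.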

The pKi is the Ki on a negative log10 scale, so that one unit is a factor of ten. A high value points to a low Ki. As for `CC(C)C[C@H](NP(=O)(O)CNC(=O)OCc1ccccc1)C(=O)N[C@H](C(=O)O)C(C)(C)C`, the pKi was 7.51. To `CC(C)CCNC(=O)[C@H](C)NP(=O)(O)CNC(=O)OCc1ccccc1` belongs 4.71; to `CCCCCNC(=O)[C@H](CC(C)C)NP(=O)(O)CNC(=O)OCc1ccccc1`, 7.23. Turning to `CC(C)C[C@H](NP(=O)(O)CNC(=O)OCc1ccccc1)C(=O)N[C@@H](Cc1cccs1)C(=O)O`, the pKi is 7.62. To `CC(C)C[C@H](NP(=O)(O)CNC(=O)OCc1ccccc1)C(=O)NCCC(C)(C)C` belongs 7.37. Regarding `CCC[C@H](NP(=O)(O)CNC(=O)OCc1ccccc1)C(=O)N[C@@H](CC(C)C)C(=O)O`, the pKi was 7.54. `CCC[C@H](NP(=O)(O)CNC(=O)OCc1ccccc1)C(=O)NCCC(C)C` had a pKi of 6.66. Take `CC[C@H](NC(=O)[C@H](CC(C)C)NP(=O)(O)CNC(=O)OCc1ccccc1)C(=O)O`: the pKi is 8.31. The result for `C[C@H](NP(=O)(O)CNC(=O)OCc1ccccc1)C(=O)NCC(=O)O` reads 3.72; that for `CC(C)C[C@H](NP(=O)(O)CNC(=O)OCc1ccccc1)C(=O)NCCc1cccs1`, 6.72; that for `CCC[C@H](NC(=O)[C@H](CC(C)C)NP(=O)(O)CNC(=O)OCc1ccccc1)C(=O)O`, 8.26. To `CC(C)CNC(=O)[C@H](CC(C)C)NP(=O)(O)CNC(=O)OCc1ccccc1` belongs 7.43; to `CC(C)C[C@H](NP(=O)(O)CNC(=O)OCc1ccccc1)C(=O)NCCc1ccccc1`, 6.53; to `CCCNC(=O)[C@H](CC(C)C)NP(=O)(O)CNC(=O)OCc1ccccc1`, 7.22. With `CC[C@H](NP(=O)(O)CNC(=O)OCc1ccccc1)C(=O)N[C@@H](CC(C)C)C(=O)O`, the pKi was 6.22.

In the case of `CC(C)C[C@H](NP(=O)(O)CNC(=O)OCc1ccccc1)C(=O)N[C@H](C(=O)O)C(C)C`, the pKi is 8.24. To `CC(C)C[C@H](NP(=O)(O)CNC(=O)OCc1ccccc1)C(=O)N[C@@H](Cc1ccccc1)C(=O)O` belongs 7.27. As to `CNC(=O)[C@H](C)NP(=O)(O)CNC(=O)OCc1ccccc1`, the pKi is 3.73.

Compound `CCCC[C@H](NC(=O)[C@H](CC(C)C)NP(=O)(O)CNC(=O)OCc1ccccc1)C(=O)O` showed a pKi of 8.28. The result for `CCCNC(=O)[C@H](C)NP(=O)(O)CNC(=O)OCc1ccccc1` reads 4.91. The result for `CC(C)C[C@H](NP(=O)(O)CNC(=O)OCc1ccccc1)C(=O)N[C@@H](CC(C)(C)C)C(=O)O` reads 7.40; that for `CCC(C)CNC(=O)[C@H](CC(C)C)NP(=O)(O)CNC(=O)OCc1ccccc1` (some centres undefined), 7.59; that for `C[C@H](NC(=O)[C@H](C)NP(=O)(O)CNC(=O)OCc1ccccc1)C(=O)O`, 5.14. Compound `CC[C@H](NP(=O)(O)CNC(=O)OCc1ccccc1)C(=O)NCCC(C)C` had a pKi of 5.71. To `CCCCNC(=O)[C@H](CC(C)C)NP(=O)(O)CNC(=O)OCc1ccccc1` belongs 7.17. In the case of `C[C@H](NP(=O)(O)CNC(=O)OCc1ccccc1)C(=O)N[C@@H](Cc1ccccc1)C(=O)O`, the negative logarithm of the Ki (pKi) is 4.51. `CCNC(=O)[C@H](C)NP(=O)(O)CNC(=O)OCc1ccccc1` had a pKi of 4.25. For the compound `CC(C)CCNC(=O)[C@H](CC(C)C)NP(=O)(O)CNC(=O)OCc1ccccc1`, the negative logarithm of the Ki (pKi) is 7.16.

In turn, `CC(C)C[C@H](NC(=O)[C@H](CC(C)C)NP(=O)(O)CNC(=O)OCc1ccccc1)C(=O)O` had a pKi of 8.00. Take `C[C@H](NP(=O)(O)CNC(=O)OCc1ccccc1)C(=O)NCCc1ccccc1`: the pKi was 4.34.

`CCC(C)[C@H](NC(=O)[C@H](CC(C)C)NP(=O)(O)CNC(=O)OCc1ccccc1)C(=O)O` (some centres undefined) had a pKi of 7.92. Turning to `CC(C)C[C@H](NC(=O)[C@H](C)NP(=O)(O)CNC(=O)OCc1ccccc1)C(=O)O`, the pKi was 5.23.

With `CC[C@H](NC(=O)[C@H](C)NP(=O)(O)CNC(=O)OCc1ccccc1)C(=O)O`, the pKi is 5.86.

Regarding `CC(C)C[C@H](NP(=O)(O)CNC(=O)OCc1ccccc1)C(=O)NCC(C)(C)C`, the pKi was 7.00.
